From ChEMBL document CHEMBL1153988 (J Med Chem, 2009)

How the values were obtained:
Mus musculus [1] = assay: Anticonvulsant activity in ip dosed CF1 albino mouse assessed as protection against 32 mA current-induced seizure by 6Hz psychomotor seizure test; type: functional
Outline: (§1)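 In the 6 Hz psychomotor seizure test, male CF no. 1 albino mice (18-25 g) received the compound ip in 0.5% methylcellulose. Stimulation was at 32 or 44 mA. Doses were varied to give 3-4 points between 0% and 100% protection, and ED50 with 95% confidence interval came from probit analysis.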

Mus musculus [2] = species on record: Mus musculus; assay: Protective index, ratio of TD50 for CF1 albino mouse to ED50 for 32 mA current-induced CF1 albino mouse seizure model; type: functional
Outline: (§2)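 Protective index is the mouse TD50 (minimal motor impairment) divided by the 6 Hz test ED50 at 32 or 44 mA. Male CF no. 1 mice were dosed ip in 0.5% methylcellulose, and values came from probit analysis.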

Mus musculus [3] = assay: Neurotoxicity in ip dosed CF1 albino mouse assessed as minimal motor impairment; type: toxicity, organism-based; conditions: mouse, in vivo
Outline: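 Mice: male CF no. 1 albino (18-25 g), ip dosing in 0.5% methylcellulose. Minimal motor impairment was scored, with doses varied to give four points between no impairment and all animals impaired.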

Mus musculus [4] = assay: Anticonvulsant activity in ip dosed CF1 albino mouse assessed as protection against 44 mA-current-induced seizure by 6Hz psychomotor seizure test; type: functional; outline: as §1
Mus musculus [5] = assay: Anticonvulsant activity in CF1 albino mouse assessed as protection against scMet-induced seizures at 50 mg/kg, ip after 4 hrs; type: functional, organism-based; parameters: dose 50 mg/kg
Outline: (§3)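 Adult male CF no. 1 albino mice (18-25 g) dosed intraperitoneally with compound suspended in 0.5% methylcellulose (0.01 mL/g). Convulsant challenge given subcutaneously as a 0.85% pentylenetetrazol solution in 0.9% saline. Read-out is animals protected over animals tested, with neurotoxicity scored in parallel.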

Mus musculus [6] = assay: Anticonvulsant activity in CF1 albino mouse assessed as protection against maximal electroshock-induced seizures at 150 mg/kg, ip after 0.5 hrs; type: functional, organism-based; parameters: dose 150 mg/kg
Outline: (§4)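 Adult male CF no. 1 albino mice (18-25 g). Test compound suspended in 0.5% methylcellulose and given intraperitoneally at 0.01 mL/g body weight. Maximal electroshock challenge at the stated time. Read-out is the number of animals protected over the number tested; neurotoxicity is scored in parallel.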

Mus musculus [7] = assay: Anticonvulsant activity in CF1 albino mouse assessed as protection against scMet-induced seizures at 150 mg/kg, ip after 4 hrs; type: functional, organism-based; parameters: dose 150 mg/kg; outline: as §3
Mus musculus [8] = assay: Anticonvulsant activity in CF1 albino mouse assessed as protection against maximal electroshock-induced seizures at 50 mg/kg, ip after 0.5 hrs; type: functional, organism-based; parameters: dose 50 mg/kg; outline: as §4
Mus musculus [9] = assay: Anticonvulsant activity in CF1 albino mouse assessed as protection against maximal electroshock-induced seizures at 450 mg/kg, ip after 0.5 hrs; type: functional, organism-based; parameters: dose 450 mg/kg; outline: as §4
Mus musculus [10] = assay: Neurotoxicity in CF1 albino mouse at 450 mg/kg, ip after 4 hrs; type: toxicity, organism-based; parameters: dose 450 mg/kg, route intraperitoneal; conditions: in vivo
Outline: (§5)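 Male CF no. 1 albino mice (18-25 g) received a single ip dose as a suspension in 0.5% methylcellulose. The read-out was the number of animals showing neurotoxicity (minimal motor impairment) over the number tested.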

Mus musculus [11] = assay: Anticonvulsant activity in CF1 albino mouse assessed as protection against maximal electroshock-induced seizures at 450 mg/kg, ip after 4 hrs; type: functional, organism-based; parameters: dose 450 mg/kg; outline: as §4
Mus musculus [12] = assay: Anticonvulsant activity in CF1 albino mouse assessed as protection against scMet-induced seizures at 50 mg/kg, ip after 0.5 hrs; type: functional, organism-based; parameters: dose 50 mg/kg; outline: as §3
Mus musculus [13] = assay: Anticonvulsant activity in CF1 albino mouse assessed as protection against maximal electroshock-induced seizures at 150 mg/kg, ip after 4 hrs; type: functional, organism-based; parameters: dose 150 mg/kg; outline: as §4
Mus musculus [14] = assay: Anticonvulsant activity in CF1 albino mouse assessed as protection against maximal electroshock-induced seizures at 50 mg/kg, ip after 4 hrs; type: functional, organism-based; parameters: dose 50 mg/kg; outline: as §4
Mus musculus [15] = assay: Neurotoxicity in CF1 albino mouse at 150 mg/kg, ip after 4 hrs; type: toxicity, organism-based; parameters: dose 150 mg/kg, route intraperitoneal; conditions: in vivo; outline: as §5
Mus musculus [16] = assay: Neurotoxicity in CF1 albino mouse at 450 mg/kg, ip after 0.5 hrs; type: toxicity, organism-based; parameters: dose 450 mg/kg, route intraperitoneal; conditions: in vivo; outline: as §5
Mus musculus [17] = assay: Anticonvulsant activity in CF1 albino mouse assessed as protection against scMet-induced seizures at 450 mg/kg, ip after 0.5 hrs; type: functional, organism-based; parameters: dose 450 mg/kg; outline: as §3
Mus musculus [18] = assay: Anticonvulsant activity in CF1 albino mouse assessed as protection against scMet-induced seizures at 150 mg/kg, ip after 0.5 hrs; type: functional, organism-based; parameters: dose 150 mg/kg; outline: as §3
Mus musculus [19] = assay: Neurotoxicity in CF1 albino mouse at 150 mg/kg, ip after 0.5 hrs; type: toxicity, organism-based; parameters: dose 150 mg/kg, route intraperitoneal; conditions: in vivo; outline: as §5
Mus musculus [20] = assay: Neurotoxicity in CF1 albino mouse at 50 mg/kg, ip after 4 hrs; type: toxicity, organism-based; parameters: dose 50 mg/kg, route intraperitoneal; conditions: in vivo; outline: as §5
Mus musculus [21] = assay: Neurotoxicity in CF1 albino mouse at 50 mg/kg, ip after 0.5 hrs; type: toxicity, organism-based; parameters: dose 50 mg/kg, route intraperitoneal; conditions: in vivo; outline: as §5
Mus musculus [22] = assay: Anticonvulsant activity in CF1 albino mouse assessed as protection against scMet-induced seizures at 450 mg/kg, ip after 4 hrs; type: functional, organism-based; parameters: dose 450 mg/kg; outline: as §3
Rattus norvegicus [23] = species on record: Rattus norvegicus; assay: Protective index, ratio of TD50 for albino Sprague-Dawley rat to ED50 for maximal electroshock-induced albino Sprague-Dawley rat seizure model; type: functional
Outline: (§6)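 Protective index is the rat TD50 (minimal motor impairment) divided by the ED50 in the MES or sc pentylenetetrazol test. Male Sprague-Dawley rats were dosed orally in 0.5% methylcellulose, and both values came from probit analysis.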

Mus musculus [24] = species on record: Mus musculus; assay: Protective index, ratio of TD50 for CF1 albino mouse to ED50 for 44 mA-current-induced CF1 albino mouse seizure model; type: functional; outline: as §2
Rattus norvegicus [25] = assay: Anticonvulsant activity in po dosed albino Sprague-Dawley rat assessed as protection against maximal electroshock-induced seizures; type: functional
Rattus norvegicus [26] = assay: Anticonvulsant activity in po dosed albino Sprague-Dawley rat assessed as protection against scMet-induced seizures; type: functional
Outline: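 Male Sprague-Dawley albino rats (100-150 g) were dosed orally in 0.5% methylcellulose and tested by MES or by sc pentylenetetrazol (2.82% in 0.9% saline). Doses were varied to give 3-4 points between 0% and 100% protection. ED50 and 95% confidence intervals came from probit analysis.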

Mus musculus [27] = species on record: Mus musculus; assay: Protective index, ratio of TD50 for CF1 albino mouse to ED50 for maximal electroshock-induced CF1 albino seizure mouse model; type: functional
Outline: (§7)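 Ratio of TD50 to ED50 (MES or scMet) in male CF no. 1 mice (18-25 g) given ip doses in 0.5% methylcellulose. TD50 comes from minimal motor impairment: the dose was varied until four points lay between no impairment and all animals impaired. Both TD50 and ED50 were derived by probit analysis with 95% confidence intervals.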

Mus musculus [28] = species on record: Mus musculus; assay: Protective index, ratio of TD50 for CF1 albino mouse to ED50 for scMet-induced CF1 albino seizure mouse model; type: functional; outline: as §7
Mus musculus [29] = assay: Anticonvulsant activity in ip dosed CF1 albino mouse assessed as protection against maximal electroshock-induced seizures; type: functional
Outline: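 Male CF no. 1 albino mice (18-25 g) were dosed ip in 0.5% methylcellulose and tested by maximal electroshock. Doses were varied to give 3-4 points between 0% and 100% protection. ED50 with 95% confidence interval came from probit analysis.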

Mus musculus [30] = assay: Anticonvulsant activity in ip dosed CF1 albino mouse assessed as protection against scMet-induced seizures; type: functional
Outline: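 Adult male CF no. 1 albino mice (18-25 g) dosed ip with compound suspended in 0.5% methylcellulose (0.01 mL/g body weight). Seizures were induced by subcutaneous pentylenetetrazol, given as a 0.85% solution in 0.9% saline. ED50 was found by varying the dose to give 3-4 points between 0% and 100% protection, then probit analysis with 95% confidence intervals.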

Rattus norvegicus [31] = species on record: Rattus norvegicus; assay: Protective index, ratio of TD50 for albino Sprague-Dawley rat to ED50 for scMet-induced albino Sprague-Dawley rat seizure model; type: functional; outline: as §6
[32] = Neurotoxicity in po dosed albino Sprague-Dawley rat assessed as minimal motor impairment; type: toxicity, organism-based; conditions: in vivo
Outline: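 Rats: male Sprague-Dawley (100-150 g), oral dosing in 0.5% methylcellulose. Doses were varied to give four points between no minimal motor impairment and all animals impaired. TD50 and 95% confidence intervals came from probit analysis.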

SMILES: CC1(C)C(C(N)=O)C1(C)C
- ED50 (Mus musculus [1]): 72 mg/kg
- PI (Mus musculus [2]): 1.4
- ED50 (Mus musculus [3]): 99 mg/kg
- ED50 (Mus musculus [4]): > 200 mg/kg

SMILES: CC1(C)C(C)(C)C1(Br)C(=O)O
- Activity (Mus musculus [5]): Non-toxic
- Activity (Mus musculus [6]): Non-toxic
- Activity (Mus musculus [7]): Non-toxic
- Activity (Mus musculus [8]): Non-toxic
- Activity (Mus musculus [9]): Non-toxic
- Activity (Mus musculus [10]): Non-toxic
- Activity (Mus musculus [11]): Non-toxic
- Activity (Mus musculus [12]): Non-toxic
- Activity (Mus musculus [13]): Non-toxic
- Activity (Mus musculus [14]): Non-toxic
- Activity (Mus musculus [15]): Non-toxic
- Activity (Mus musculus [16]): Non-toxic
- Activity (Mus musculus [17]): Non-toxic
- Activity (Mus musculus [18]): Non-toxic
- Activity (Mus musculus [19]): Non-toxic
- Activity (Mus musculus [20]): Non-toxic
- Activity (Mus musculus [21]): Non-toxic
- Activity (Mus musculus [22]): Non-toxic

SMILES: CCCC(CCC)C(N)=O [VALPROMIDE]
- PI (Rattus norvegicus [23]): 2.7
- ED50 (Mus musculus [1]): 57 mg/kg
- PI (Mus musculus [2]): 1.4
- PI (Mus musculus [24]): 1.2
- ED50 (Mus musculus [3]): 81 mg/kg
- ED50 (Rattus norvegicus [25]): 32 mg/kg
- ED50 (Rattus norvegicus [26]): 59 mg/kg
- PI (Mus musculus [27]): 1.4
- ED50 (Mus musculus [4]): 66 mg/kg
- PI (Mus musculus [28]): 1.5
- ED50 (Mus musculus [29]): 56 mg/kg
- ED50 (Mus musculus [30]): 55 mg/kg
- PI (Rattus norvegicus [31]): 1.5
- TD50 [32]: 87 mg/kg
